Data on 9 compounds can be found in ChEMBL document CHEMBL3351230, “Synthesis of 2-anilinopyridine dimers as microtubule targeting and apoptosis inducing agents” (Bioorg Med Chem, 2014).

Calls of active or inactive are those of the source. The calls are words filed in the database; no cut-off is given here.

One test has as its system A549. In words: Antiproliferative activity against human A549 cells assessed as growth inhibition after 48 hrs by SRB assay. Conditions: A549, 48 h. (In SRB staining, fixed cells bind dye roughly in proportion to their protein.)
The subject of the next test is MCF7. In words: Antiproliferative activity against human MCF7 cells assessed as growth inhibition after 48 hrs by SRB assay. Conditions: MCF7, 48 h.
Test [1] deals with DU-145. In words: Antiproliferative activity against human DU145 cells assessed as growth inhibition after 48 hrs by SRB assay. As to conditions: DU-145, 48 h.
For test [2], the system named is DU-145. In words: Induction of apoptosis in human DU145 cells assessed as mitochondrial membrane potential drop measured as early apoptotic cells at 2 uM after 48 hrs using JC-1 staining-based flow cytometry (reference value: 9.1%). It is filed as functional. Background: In flow cytometry, cells or beads pass a laser one at a time.
Test [3] deals with DU-145. In words: Induction of apoptosis in human DU145 cells assessed as mitochondrial membrane potential drop measured as late apoptotic cells at 2 uM after 48 hrs using JC-1 staining-based flow cytometry (reference value: 90.9%). The format is functional.
Test [4] deals with DU-145. In words: Cell cycle arrest in human DU145 cells assessed as cells accumulation at SubG1 phase at 2 uM after 48 hrs by propidium iodide staining-based flow cytometric analysis (reference value: 3.52%). It is filed as functional.
Test [5] has as its system DU-145. In words: Cell cycle arrest in human DU145 cells assessed as cells accumulation at S phase at 2 uM after 48 hrs by propidium iodide staining-based flow cytometric analysis (reference value: 4.18%). The format is functional.
Test [6] has as its system DU-145. In words: Induction of apoptosis in human DU145 cells assessed as viable cells at 2 uM after 48 hrs by annexin V-FITC/propidium iodide staining-based flow cytometric analysis (reference value: 97.12%). It is filed as functional. As to conditions: DU-145, 48 h, read-out: Activity.
For test [7], the system named is DU-145. In words: Cell cycle arrest in human DU145 cells assessed as cells accumulation at G0/G1 phase at 2 uM after 48 hrs by propidium iodide staining-based flow cytometric analysis (reference value: 84.75%). The format is functional.
The test system of test [8] is DU-145. In words: Induction of apoptosis in human DU145 cells assessed as late apoptotic cells at 2 uM after 48 hrs by annexin V-FITC/propidium iodide staining-based flow cytometric analysis (reference value: 1.96%). The format is functional.
The test system of test [9] is DU-145. In words: Cell cycle arrest in human DU145 cells assessed as cells accumulation at G2/M phase at 2 uM after 48 hrs by propidium iodide staining-based flow cytometric analysis (reference value: 6.81%). The format is functional.
The next test concerns the target Tubulin. In words: Inhibition of tubulin polymerization (unknown origin) after 1 hr by fluorescence analysis. The format is protein-complex assay, Homo sapiens. The essentials:
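Fluorescence-reporter tubulin polymerization kit. Tubulin (3 mg/mL) in PEM buffer with 1 mM GTP, with or without compound (3 µM, or 2.5–15 µM for IC50). Fluorescence (ex 360 / em 420 nm) was followed for 1 h at 37 °C. IC50 is the concentration giving 50% inhibition of assembly versus control. Data are mean ± SD of two experiments in triplicate, with E7010 as positive control.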

Another test addresses Tubulin (Homo sapiens) (UniProt P68371+Q9H4B7+P0DPH7+P68366+Q13509+Q71U36+P04350+Q3ZCM7+P07437+P68363+Q9BQE3+Q6PEY2+Q13885+Q9BVA1+Q9BUF5). In words: Displacement of colchicine from tubulin (unknown origin) at 5 to 25 uM after 60 mins by competitive binding assay. The format is protein-complex assay. The gist of the method: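 Compound (5, 10, 15, 20, 25 µM) was co-incubated with 4 µM colchicine and 3 µM tubulin in 30 mM Tris buffer for 60 min at 37 °C. Tubulin–colchicine fluorescence was read at ex 350 / em 435 nm. Buffer blank was subtracted and values were normalized to DMSO control (F/F0). Nocodazole or E7010 served as positive control and taxol as negative control.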

In test [10] the test system is DU-145. In words: Induction of apoptosis in human DU145 cells assessed as necrotic cells at 2 uM after 48 hrs by annexin V-FITC/propidium iodide staining-based flow cytometric analysis (reference value: 0.22%). The format is functional.
Test [11] concerns DU-145. In words: Induction of apoptosis in human DU145 cells assessed as mitochondrial membrane potential drop measured as necrotic cells at 2 uM after 48 hrs using JC-1 staining-based flow cytometry (reference value: 0%). The format is functional.
The test system of test [12] is DU-145. In words: Induction of apoptosis in human DU145 cells assessed as early apoptotic cells at 2 uM after 48 hrs by annexin V-FITC/propidium iodide staining-based flow cytometric analysis (reference value: 0.71%). It is filed as functional.
Test [13] deals with DU-145. In words: Induction of apoptosis in human DU145 cells assessed as mitochondrial membrane potential drop measured as viable cells at 2 uM after 48 hrs using JC-1 staining-based flow cytometry (reference value: 0%). The format is functional.

As usually defined, the GI50 is the concentration giving 50% growth inhibition. Regarding `COc1ccc(Nc2ncccc2NC(=O)c2cccnc2Nc2ccc(OC)cc2)cc1`, the 50% growth inhibitory concentration (GI50) was above 100 µM with A549, above 100 µM in the test on MCF7 and 21.2 µM in the test on DU-145 [1].

With `COc1ccc(Nc2ncccc2C(=O)Nc2cccnc2Nc2ccc(F)cc2)cc1`, the values for the 50% growth inhibitory concentration (GI50) in the test with A549, with MCF7 and in the test on DU-145 [1] were 18.5 µM, 17.3 µM and above 100 µM, respectively.

For `O=C(Nc1cccnc1Nc1ccc(Cl)cc1)c1cccnc1Nc1ccc(F)cc1`, the GI50 in the test with A549 was above 100 µM; in the test on MCF7, above 100 µM; with DU-145 [1], 4.1 µM.

Turning to `COc1ccc(Nc2ncccc2C(=O)Nc2cccnc2Nc2ccccc2)cc1`, the figures for the concentration for 50% growth inhibition (GI50) with A549, in the test on MCF7 and in the test on DU-145 [1] were above 100 µM, above 100 µM and 8.1 µM, respectively.

With `COc1ccc(Nc2ncccc2NC(=O)c2cccnc2Nc2ccc(F)cc2)cc1`, the concentration for 50% growth inhibition (GI50) with A549 is 4.1 µM; with MCF7, above 100 µM; with DU-145 [1], 6.6 µM.

Usually IC50 stands for the concentration that gives 50% inhibition. Lower therefore signals inhibition by little substance. In the case of `COc1ccc(S(=O)(=O)Nc2cccnc2Nc2ccc(O)cc2)cc1` [ABT-751], the Activity was 18.1% with DU-145 [2]; 81.9% in the test on DU-145 [3]; 4.11% in the test with DU-145 [4]; 2.94% with DU-145 [5]; 54.38% in the test on DU-145 [7]; 17.72% in the test with DU-145 [8]. In addition, the Activity in the test on DU-145 [9] is given as 36.52%; in the test on DU-145 [10] it was 1.01%; in the test with DU-145 [11], 0%; with DU-145 [12] it was 3.93%; in the test on DU-145 [13] it was 0%. Further, the values for the GI50 in the test with A549, in the test on MCF7 and with DU-145 [1] were 1.31 µM, 1.25 µM and 1.81 µM, respectively. Besides, in the test with DU-145 [6], the viability at 2 µM worked out at 77.3%. The compound further came in with a concentration for half-maximal inhibition (IC50) at Tubulin of 2.4 µM. Moreover, on Tubulin (Homo sapiens), the inhibition entry was “Active”.

With `O=C(Nc1cccnc1Nc1ccccc1)c1cccnc1Nc1ccc(F)cc1`, the GI50 was above 100 µM with A549, above 100 µM with MCF7 and 7.7 µM with DU-145 [1].

Regarding `COc1cc(Nc2ncccc2C(=O)Nc2cccnc2Nc2ccccc2)cc(OC)c1OC`, the GI50 in the test with A549 was 6 µM; in the test with MCF7, above 100 µM; in the test on DU-145 [1], above 100 µM.

`COc1ccc(Nc2ncccc2NC(=O)c2cccnc2Nc2cc(C(F)(F)F)cc(C(F)(F)F)c2)cc1`: the GI50 with A549 was above 100 µM; in the test on MCF7, above 100 µM; with DU-145 [1], 9.8 µM.
